Published values gathered from unrelated publications.
Each line is one published result; the experiments were not run side by side.
CSF1R: Macrophage colony-stimulating factor 1 receptor (CSF1R, Homo sapiens, UniProt P07333)
CSF1R autoinhibited: Macrophage colony-stimulating factor 1 receptor, autoinhibited (CSF1R, Homo sapiens, UniProt P07333)

| SMILES | target | assay | conditions | measurement | value |
| --- | --- | --- | --- | --- | --- |
| C#Cc1cnc(Nc2ccnc(CO)c2)nc1Nc1ccccc1S(C)(=O)=NC#N (centres unmarked) | CSF1R | cell-free assay | 1 µM | remaining signal | 53% |
| C=CC(=O)N1CCC([C@@H]2CCNc3c(C(N)=O)c(-c4ccc(Oc5ccccc5)cc4)nn32)CC1 | CSF1R autoinhibited | cell-free assay | 1 µM | inhibition | 0% |
| Cc1ccc(NC(=O)c2ccnc(C(F)(F)F)c2)cc1-c1cc(OCCO)nc(N2CCOCC2)c1 | CSF1R autoinhibited | binding, competition with immobilised ligand | 1 µM | remaining binding | 87% |
| N#Cc1ccc(NC(=O)Nc2ccccc2)cc1 | CSF1R | cell-free assay, competition with immobilised ligand | 25 µM | remaining binding | 61% |
| CCCCC(=O)Nc1ccc(-c2ccc3ncn(CCC)c(=O)c3c2)cn1 | CSF1R | binding, competition with immobilised ligand | 0.5 µM | remaining binding | 88% |
| C1=C/COCc2cc(ccc2OCCN2CCCC2)Nc2nccc(n2)-c2cccc(c2)COC/1 | CSF1R autoinhibited | binding | 0.1 µM | remaining binding | 53% |
| CC#CC(=O)N1CCC[C@H]1c1nc(-c2ccc(C(=O)Nc3ccccn3)cc2)c2c(N)nccn12 | CSF1R | enzyme activity, inhibitor | 1 µM | inhibition | 0% |
| COc1ccc2[nH]c3c4[nH]c5ccc(OC)cc5c4c4c(c3c2c1)C(=O)NC4=O | CSF1R | binding, competition with immobilised ligand | 1 µM | remaining binding | 58% |
